According to ChEMBL document CHEMBL2203156, “Design, synthesis and pharmacological characterization of coumarin-based fluorescent analogs of excitatory amino acid transporter subtype 1 selective inhibitors, UCPH-101 and UCPH-102” (Bioorg Med Chem, 2012):

Experiments:
Format in all cases: cell-based
[1] = target: Excitatory amino acid transporter 2 (Homo sapiens, UniProt P43004); assay: Inhibition of [3H]-D-aspartate uptake at human EAAT2 expressed in HEK293 cells after 6 mins by scintillation counting
Outline: (§1)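 Each transporter subtype stably expressed in its own HEK293 cell line. Inhibitor potency measured as block of [³H]-D-aspartate uptake into these cells and reported as IC₅₀ values.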

[2] = target: T1, Excitatory amino acid transporter 3 (Homo sapiens, UniProt P43005); assay: Inhibition of [3H]-D-aspartate uptake at human EAAT3 expressed in HEK293 cells after 6 mins by scintillation counting; outline: as §1
T1 sequence (P43005 whole entry): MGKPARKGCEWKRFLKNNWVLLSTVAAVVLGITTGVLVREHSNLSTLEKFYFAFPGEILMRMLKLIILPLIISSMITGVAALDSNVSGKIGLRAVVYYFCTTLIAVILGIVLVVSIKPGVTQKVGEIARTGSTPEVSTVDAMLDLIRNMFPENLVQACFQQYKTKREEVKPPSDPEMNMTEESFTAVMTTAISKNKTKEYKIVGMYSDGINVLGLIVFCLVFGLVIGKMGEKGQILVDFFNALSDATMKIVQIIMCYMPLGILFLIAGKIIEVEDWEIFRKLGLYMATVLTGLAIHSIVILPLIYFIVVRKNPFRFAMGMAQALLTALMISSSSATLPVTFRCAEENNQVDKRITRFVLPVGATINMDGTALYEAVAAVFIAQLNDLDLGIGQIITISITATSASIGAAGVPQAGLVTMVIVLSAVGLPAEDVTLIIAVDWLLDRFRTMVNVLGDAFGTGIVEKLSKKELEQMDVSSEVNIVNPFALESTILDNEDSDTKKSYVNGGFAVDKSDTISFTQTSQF

[3] = target: Excitatory amino acid transporter 1 (Homo sapiens, UniProt P43003); assay: Inhibition of [3H]-D-aspartate uptake at human EAAT1 expressed in HEK293 cells after 6 mins by scintillation counting; outline: as §1
Sequence of Excitatory amino acid transporter 1 (P43003 whole entry): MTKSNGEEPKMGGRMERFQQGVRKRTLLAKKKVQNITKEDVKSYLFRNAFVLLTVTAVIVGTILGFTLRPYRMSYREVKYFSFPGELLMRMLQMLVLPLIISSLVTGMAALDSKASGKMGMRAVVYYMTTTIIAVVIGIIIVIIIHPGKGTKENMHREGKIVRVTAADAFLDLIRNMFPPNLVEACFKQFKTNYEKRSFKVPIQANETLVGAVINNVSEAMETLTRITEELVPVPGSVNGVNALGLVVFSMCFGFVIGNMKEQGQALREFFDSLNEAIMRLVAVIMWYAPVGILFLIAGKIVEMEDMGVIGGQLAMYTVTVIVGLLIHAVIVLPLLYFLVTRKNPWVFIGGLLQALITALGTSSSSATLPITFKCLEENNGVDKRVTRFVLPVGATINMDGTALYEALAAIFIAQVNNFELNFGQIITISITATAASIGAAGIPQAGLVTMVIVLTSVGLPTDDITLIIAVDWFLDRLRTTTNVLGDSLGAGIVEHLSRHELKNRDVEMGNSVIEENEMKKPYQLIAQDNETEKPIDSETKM

Sequence of Excitatory amino acid transporter 2 (P43004 whole entry): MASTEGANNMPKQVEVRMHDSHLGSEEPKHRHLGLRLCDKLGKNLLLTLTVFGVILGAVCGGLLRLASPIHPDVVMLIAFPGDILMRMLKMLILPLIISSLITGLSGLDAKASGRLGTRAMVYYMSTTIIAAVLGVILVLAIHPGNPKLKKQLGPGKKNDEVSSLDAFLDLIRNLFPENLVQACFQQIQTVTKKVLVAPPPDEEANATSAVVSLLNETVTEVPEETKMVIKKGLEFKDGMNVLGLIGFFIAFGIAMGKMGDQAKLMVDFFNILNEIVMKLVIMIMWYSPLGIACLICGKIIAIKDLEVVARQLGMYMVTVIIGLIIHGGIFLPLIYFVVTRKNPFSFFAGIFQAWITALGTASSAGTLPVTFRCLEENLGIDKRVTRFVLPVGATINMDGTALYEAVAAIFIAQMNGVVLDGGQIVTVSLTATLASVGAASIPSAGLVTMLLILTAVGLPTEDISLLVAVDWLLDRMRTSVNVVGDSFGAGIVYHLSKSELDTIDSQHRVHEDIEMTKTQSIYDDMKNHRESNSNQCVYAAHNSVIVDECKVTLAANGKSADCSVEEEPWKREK

Row | IC50 [1] | IC50 [2] | IC50 ([3]; read-out: IC50) | IC50 ([3]; read-out: pIC50 (converted)) | Structure (SMILES)
1 | > 300 µM | > 300 µM | 14 µM |  | CCN(CC)c1ccc2c(C3CC(=O)C4=C(C3)OC(N)=C(C#N)C4C)cc(=O)oc2c1 (stereo not drawn)
2 | > 300 µM | > 300 µM | 17 µM | 16.2 µM | COc1ccc2c(C3CC(=O)C4=C(C3)OC(N)=C(C#N)C4C)cc(=O)oc2c1 (stereo not drawn)
3 | > 300 µM | > 300 µM | > 300 µM | > 316 µM | CCN(CC)c1ccc2c(C)c(-c3ccc(C4C(C#N)=C(N)OC5=C4C(=O)CC(c4ccccc4)C5)cc3)c(=O)oc2c1 (stereo not drawn)
4 | > 300 µM | > 300 µM | > 300 µM | > 316 µM | COc1ccc2c(C)c(-c3ccc(C4C(C#N)=C(N)OC5=C4C(=O)CC(c4ccccc4)C5)cc3)c(=O)oc2c1 (stereo not drawn)
5 | > 300 µM | > 300 µM | > 300 µM | > 316 µM | CCN(CC)c1ccc2c(C3C(C#N)=C(N)OC4=C3C(=O)CC(c3cccc5ccccc35)C4)cc(=O)oc2c1 (stereo not drawn)
6 | > 300 µM | > 300 µM | > 300 µM | > 316 µM | COc1ccc2c(C3C(C#N)=C(N)OC4=C3C(=O)CC(c3ccccc3)C4)cc(=O)oc2c1 (stereo not drawn)
